From ChEMBL document CHEMBL2385035 (J Med Chem, 2013) come the findings set out here.

The structures appear in SMILES notation.

The Papp is a coefficient for how fast a substance crosses the barrier. Usually IC50 stands for the point on the concentration scale where inhibition reaches its midpoint. What is called Cmax is the peak of the concentration-time curve. The ED50 is the dose that gives a 50% effect, or the effect in half of the subjects. What is called half-life is the time needed for the level to fall by half in the phase considered.

The nature of data set [1]: Apparent permeability in MDCK cells expressing MDR1 at 3 uM after 60 mins by LC-MS/MS analysis. The class given is ADME, cell-based, Canis lupus familiaris. The note with it: dog.
Data set [2] deals with T1, Ileal sodium/bile acid cotransporter (Homo sapiens, UniProt Q12908).
T1 sequence (Q12908 whole entry): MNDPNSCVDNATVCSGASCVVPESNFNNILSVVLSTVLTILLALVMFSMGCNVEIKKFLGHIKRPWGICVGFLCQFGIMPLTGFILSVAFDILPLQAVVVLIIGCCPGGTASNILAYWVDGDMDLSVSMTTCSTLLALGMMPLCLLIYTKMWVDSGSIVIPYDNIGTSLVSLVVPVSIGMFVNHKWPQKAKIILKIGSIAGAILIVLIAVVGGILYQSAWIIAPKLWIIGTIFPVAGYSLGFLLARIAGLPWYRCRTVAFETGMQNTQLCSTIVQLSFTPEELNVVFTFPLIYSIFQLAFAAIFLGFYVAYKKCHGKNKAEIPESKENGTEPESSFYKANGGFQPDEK
The experiment in a line: Inhibition of human ASBT expressed in HEK293 cells assessed as inhibition of [3H]-taurocholate uptake after 90 mins by scintillation counting analysis. The class given is cell-based.

The nature of data set [3]: Cmax in Sprague-Dawley rat portal vein blood at 10 mg/kg, po. The class given is ADME, organism-based. On the set-up: dose 10 mg/kg, route oral. The method, boiled down:
(§1)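 Fed male SD rats given a single oral gavage dose of 10 mg/kg. Maximum parent drug concentration measured in portal vein blood and in systemic blood.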

Data set [4] in a line: Cmax in Sprague-Dawley rat systemic blood at 10 mg/kg, po. It is filed as ADME, organism-based. Further details: dose 10 mg/kg, route oral. In outline: as §1
Data set [5] deals with Mus musculus. The experiment in a line: In vivo inhibition of ASBT in C57BL/6J mouse assessed as increase in fecal bile acid excretion measured for 24 hrs relative to 264W94. It is filed as functional, Feces. Further details: concentration or dose not given beside the values.
For data set [6], the system named is Mus musculus. Nature of the data set: In vivo inhibition of ASBT in C57BL/6J mouse assessed as increase in fecal bile acid excretion measured for 24 hrs. Particulars: Feces. It is filed as functional.
Data set [7] is described as follows: Drug recovery in Sprague-Dawley rat feces at 10 mg/kg, po. It is filed as ADME, organism-based. Further details: dose 10 mg/kg, route oral. Particulars: read-out: Drug recovery.
A short description of data set [8]: Half life in Sprague-Dawley rat intestine at 10 mg/kg, po. The class given is ADME, organism-based. Further details: dose 10 mg/kg, route oral.

On to `CCCC[C@]1(CC)CS(=O)(=O)c2cc(CCCC(=O)O)c(OC)cc2[C@@H](c2ccccc2)N1`, for which the Papp at 1 h, 3 µM in data set [1] is 34.2 ×10⁻⁶ cm/s.

Take `CCCC[C@]1(CC)CS(=O)(=O)c2cc(CCC(=O)NC(CC(=O)O)CC(=O)O)c(OC)cc2[C@@H](c2ccccc2)N1`: the IC50 in data set [2] was over 3000 nM.

Regarding `CCCC[C@]1(CC)CS(=O)(=O)c2cc(CN(CC(=O)O)CC(=O)O)c(OC)cc2[C@@H](c2ccccc2)N1`, the Cmax in data set [3] was found to be 56 ng/mL; in data set [4] it was 43 ng/mL. Moreover, the Papp at 1 h, 3 µM in data set [1] is 0.4 ×10⁻⁶ cm/s. In addition, in data set [2], the 50% inhibitory concentration (IC50) was 245 nM.

Take `CCCC[C@]1(CC)CS(=O)(=O)c2cc(CN[C@@H](CC(=O)O)C(=O)O)c(OC)cc2[C@@H](c2ccccc2)N1`: the results for the maximum concentration (Cmax) in data set [3] and in data set [4] were 93 ng/mL and 1 ng/mL, respectively. Besides, the Papp at 1 h, 3 µM in data set [1] worked out at 0.6 ×10⁻⁶ cm/s.

Regarding `CCCC[C@]1(CC)CS(=O)(=O)c2cc(CNC(=O)C(=O)O)c(OC)cc2[C@@H](c2ccccc2)N1`, the peak concentration (Cmax) in data set [3] amounted to 87 ng/mL.

Turning to `CCCC[C@]1(CC)CS(=O)(=O)c2cc(CN3CCC[C@H]3C(=O)O)c(OC)cc2[C@@H](c2ccccc2)N1`, the IC50 in data set [2] was over 3000 nM.

Turning to `CCCC[C@]1(CC)CS(=O)(=O)c2cc(CN(CP(=O)(O)O)CP(=O)(O)O)c(OC)cc2[C@@H](c2ccccc2)N1`, the IC50 in data set [2] is over 3000 nM.

Turning to `CCCC[C@]1(CC)CS(=O)(=O)c2cc(C(CC(=O)O)CC(=O)O)c(OC)cc2[C@@H](c2ccccc2)N1`, the maximum concentration (Cmax) in data set [3] came to 333 ng/mL; in data set [4] it was 19 ng/mL. The apparent permeability (Papp) at 1 h, 3 µM in data set [1] worked out at 0.5 ×10⁻⁶ cm/s. For the same compound, the half-maximal inhibitory concentration (IC50) in data set [2] is over 3000 nM.

With `CCCC[C@]1(CC)CS(=O)(=O)c2cc(OCCCC(=O)O)c(OC)cc2[C@@H](c2ccccc2)N1`, the apparent permeability (Papp) at 1 h, 3 µM in data set [1] is 30.3 ×10⁻⁶ cm/s. Also, the IC50 in data set [2] was found to be 13 nM.

For the compound `CCCC[C@]1(CC)CS(=O)(=O)c2cc(CN(C)CC(=O)O)c(OC)cc2[C@@H](c2ccccc2)N1`, the results for the maximum concentration (Cmax) in data set [3] and in data set [4] were 224 ng/mL and 1 ng/mL, respectively. The Papp at 1 h, 3 µM in data set [1] worked out at 1 ×10⁻⁶ cm/s.

Regarding `CCCC[C@]1(CC)CS(=O)(=O)c2cc(OCP(=O)(O)O)c(OC)cc2[C@@H](c2ccccc2)N1`, the IC50 in data set [2] was 900 nM.

For `CCCC[C@]1(CC)CS(=O)(=O)c2cc(CCP(=O)(O)O)c(OC)cc2[C@@H](c2ccccc2)N1`, in data set [1], the Papp at 1 h, 3 µM came out at 1.2 ×10⁻⁶ cm/s.

Regarding `CCCC[C@]1(CC)CS(=O)(=O)c2cc(CCC(=O)NCC(=O)O)c(OC)cc2[C@@H](c2ccccc2)N1`, in data set [1], the Papp at 1 h, 3 µM was 1.2 ×10⁻⁶ cm/s.

Regarding `CCCC[C@]1(CC)CS(=O)(=O)c2cc(OCCCP(=O)(O)O)c(OC)cc2[C@@H](c2ccccc2)N1`, the values for the highest concentration (Cmax) in data set [3] and in data set [4] were 260 ng/mL and 7 ng/mL, respectively. The apparent permeability (Papp) at 1 h, 3 µM in data set [1] is 1 ×10⁻⁶ cm/s. Besides, the IC50 in data set [2] stood at 133 nM.

On to `CCCC[C@]1(CC)CS(=O)(=O)c2cc(CN[C@@H](CO)C(=O)O)c(OC)cc2[C@@H](c2ccccc2)N1`, for which, in the data set on Mus musculus [5], the Efficacy is 47%. Also, the ED50 with Mus musculus [6] is 0.012 mg/kg. The dose excreted in data set [7] is 63%. In data set [8], the half-life was 8 h. Besides, the figures for the maximum concentration (Cmax) in data set [3] and in data set [4] were 12 ng/mL and 24 ng/mL, respectively. Moreover, the apparent permeability (Papp) at 1 h, 3 µM in data set [1] came out at 0.5 ×10⁻⁶ cm/s.

Turning to `CCCC[C@]1(CC)CS(=O)(=O)c2cc(CN(CCS(=O)(=O)O)CCS(=O)(=O)O)c(OC)cc2[C@@H](c2ccccc2)N1`, the apparent permeability coefficient (Papp) at 1 h, 3 µM in data set [1] is 0.8 ×10⁻⁶ cm/s.

On to `CCCC[C@]1(CC)CS(=O)(=O)c2cc(OCCP(=O)(O)O)c(OC)cc2[C@@H](c2ccccc2)N1`, for which the Cmax was determined as 82 ng/mL in data set [3] and 16 ng/mL in data set [4]. Further, in data set [1], the apparent permeability coefficient (Papp) at 1 h, 3 µM turned out to be 0.8 ×10⁻⁶ cm/s. Moreover, the IC50 in data set [2] is 44 nM.

As to `CCCC[C@]1(CC)CS(=O)(=O)c2cc(CNC(=O)CNC(CC(=O)O)CC(=O)O)c(OC)cc2[C@@H](c2ccccc2)N1`, the concentration for half-maximal inhibition (IC50) in data set [2] is over 3000 nM.

`CCCC[C@]1(CC)CS(=O)(=O)c2cc(CCC(=O)O)c(OC)cc2[C@@H](c2ccccc2)N1`: in data set [1], the Papp at 1 h, 3 µM was found to be 38.3 ×10⁻⁶ cm/s.

With `CCCC[C@]1(CC)CS(=O)(=O)c2cc(CS(=O)(=O)O)c(OC)cc2[C@@H](c2ccccc2)N1`, the highest concentration (Cmax) in data set [3] was determined as 170 ng/mL; in data set [4] it was 3 ng/mL. In addition, the apparent permeability coefficient (Papp) at 1 h, 3 µM in data set [1] turned out to be 0.9 ×10⁻⁶ cm/s.

For `CCCC[C@]1(CC)CS(=O)(=O)c2cc(CNC(=O)CS(=O)(=O)O)c(OC)cc2[C@@H](c2ccccc2)N1`, the values for the Cmax in data set [3] and in data set [4] were 122 ng/mL and 26 ng/mL, respectively. Further, the Papp at 1 h, 3 µM in data set [1] was 1.9 ×10⁻⁶ cm/s.

Take `CCCC[C@]1(CC)CS(=O)(=O)c2cc(OCCS(=O)(=O)O)c(OC)cc2[C@@H](c2ccccc2)N1`: the maximum concentration (Cmax) came out at 220 ng/mL in data set [3] and 7 ng/mL in data set [4]. In addition, the apparent permeability coefficient (Papp) at 1 h, 3 µM in data set [1] is 1.2 ×10⁻⁶ cm/s. Moreover, the IC50 in data set [2] was 4 nM.

Regarding `CCCC[C@]1(CC)CS(=O)(=O)c2cc(CCCS(=O)(=O)O)c(OC)cc2[C@@H](c2ccccc2)N1`, the Papp at 1 h, 3 µM in data set [1] is 0.7 ×10⁻⁶ cm/s.

With `CCCC[C@]1(CC)CS(=O)(=O)c2cc(C(=O)NCC(C)(C)C(=O)O)c(OC)cc2[C@@H](c2ccccc2)N1`, in data set [1], the apparent permeability coefficient (Papp) at 1 h, 3 µM turned out to be 4.3 ×10⁻⁶ cm/s.

As for `CCCC[C@]1(CC)CS(=O)(=O)c2cc(C(=O)NCCS(=O)(=O)O)c(OC)cc2[C@@H](c2ccccc2)N1`, the peak concentration (Cmax) amounted to 132 ng/mL in data set [3] and 38 ng/mL in data set [4]. Besides, in data set [1], the apparent permeability coefficient (Papp) at 1 h, 3 µM was found to be 0.4 ×10⁻⁶ cm/s.

As for `CCCC[C@]1(CC)CS(=O)(=O)c2cc(C(=O)NCS(=O)(=O)O)c(OC)cc2[C@@H](c2ccccc2)N1`, the maximum concentration (Cmax) in data set [3] amounted to 92 ng/mL; in data set [4] it was 4 ng/mL. Moreover, the apparent permeability (Papp) at 1 h, 3 µM in data set [1] was 0.7 ×10⁻⁶ cm/s.

As to `CCCC[C@]1(CC)CS(=O)(=O)c2cc(CN(C)CCC(=O)O)c(OC)cc2[C@@H](c2ccccc2)N1`, the IC50 in data set [2] worked out at 367 nM.

Regarding `CCCC[C@]1(CC)CS(=O)(=O)c2cc(CCC(=O)NCS(=O)(=O)O)c(OC)cc2[C@@H](c2ccccc2)N1`, in data set [1], the Papp at 1 h, 3 µM amounted to 0.7 ×10⁻⁶ cm/s.

As to `CCCC[C@]1(CC)CS(=O)(=O)c2cc(CNC(=O)CP(=O)(O)O)c(OC)cc2[C@@H](c2ccccc2)N1`, in data set [1], the apparent permeability coefficient (Papp) at 1 h, 3 µM was 0.3 ×10⁻⁶ cm/s.

As to `CCCC[C@]1(CC)CS(=O)(=O)c2cc(CN[C@H](CC(=O)O)C(=O)O)c(OC)cc2[C@@H](c2ccccc2)N1`, the Efficacy in the data set on Mus musculus [5] is 70%. In the data set with Mus musculus [6], the median effective dose (ED50) is over 1 mg/kg. The dose excreted in data set [7] came to 100%. Also, the Cmax in data set [3] was determined as 11 ng/mL; in data set [4], 1 ng/mL. The Papp at 1 h, 3 µM in data set [1] came to 0.7 ×10⁻⁶ cm/s.

In the case of `CCCC[C@]1(CC)CS(=O)(=O)c2cc(OCCCS(=O)(=O)O)c(OC)cc2[C@@H](c2ccccc2)N1`, the Cmax in data set [3] worked out at 289 ng/mL; in data set [4], 1 ng/mL. The Papp at 1 h, 3 µM in data set [1] turned out to be 0.8 ×10⁻⁶ cm/s. For the same compound, the IC50 in data set [2] came out at 50 nM.

As to `CCCC[C@]1(CC)CS(=O)(=O)c2cc(CNCP(=O)(O)O)c(OC)cc2[C@@H](c2ccccc2)N1`, the IC50 in data set [2] is over 3000 nM.

As for `CCCC[C@]1(CC)CS(=O)(=O)c2cc(CCCP(=O)(O)O)c(OC)cc2[C@@H](c2ccccc2)N1`, in data set [1], the Papp at 1 h, 3 µM worked out at 0.7 ×10⁻⁶ cm/s.

`CCCC[C@]1(CC)CS(=O)(=O)c2cc(OCC(=O)O)c(OC)cc2[C@@H](c2ccccc2)N1`: the Cmax in data set [3] is 1460 ng/mL; in data set [4], 26 ng/mL. The Papp at 1 h, 3 µM in data set [1] amounted to 1 ×10⁻⁶ cm/s. The IC50 in data set [2] is 34 nM.
